Data taken from ChEMBL document CHEMBL1151321, “Bisamides, lignans, triterpenes, and insecticidal Cyclopenta[b]benzofurans from Aglaia species” (J Nat Prod, 1998).

Legend:
Spodoptera littoralis [1] = assay: Insecticidal activity against Spodoptera littoralis larvae assessed as survival rat after 5 days; assay type: functional
Procedure, shortened: (§1)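 Larvae kept 5 days in a moist chamber at 29 °C in darkness, then survival and larval weight compared with a carrier-only control group. Run in triplicate; LC50 (survival) and EC50 (growth) from dose-response curves by probit-log analysis.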

Spodoptera littoralis [2] = assay: Insecticidal activity against Spodoptera littoralis larvae assessed as growth inhibition after 5 days; assay type: functional, organism-based; procedure, shortened: as §1
Lymantria dispar = assay: Insecticidal activity against Lymantria dispar larvae assessed as mean weight of surviving larvae after 8 days; assay type: functional, organism-based
Procedure, shortened: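 Freshly hatched larvae (n = 10) from a laboratory colony reared on wheat germ-casein diet, fed diet spiked with 1 μg – 100 μg/g fresh wt of compound. Kept 8 days in a moist chamber at 26 °C in darkness. Mean weight of surviving larvae compared with controls. Commercial azadirachtin (>96%) as positive control. Three replicates; LC50/EC50 from dose-response curves by probit-log analysis.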

CC(C)(O)C(=O)NC1CCCN1C(=O)/C=C/c1ccccc1 (stereo unspecified) [PIRIFERINOL]
LC50 (Spodoptera littoralis [1]): >250 µg/g
EC50 (Spodoptera littoralis [2]): > 250 µg/g

COC(=O)[C@H]1[C@@H](O)[C@@]2(O)c3c(cc4c(c3OC)OCO4)O[C@@]2(c2ccc(OC)cc2)[C@@H]1c1ccccc1 [PANNELLIN]
LC50 (Spodoptera littoralis [1]): 2.1 µg/g
EC50 (Lymantria dispar): 1.4 µg/g
EC50 (Spodoptera littoralis [2]): 0.24 µg/g

C/C=C(\C)C(=O)O[C@H]1C[C@@H](OC(C)=O)[C@@]2(C(=O)OC)CO[C@H]3[C@@H](O)[C@@](C)([C@]45O[C@@]4(C)[C@@H]4C[C@H]5O[C@@H]5OC=C[C@@]54O)[C@H]4[C@]1(CO[C@]4(O)C(=O)OC)[C@@H]32 [AZADIRACHTIN A]
LC50 (Spodoptera littoralis [1]): 6.1 µg/g
EC50 (Lymantria dispar): 0.6 µg/g
EC50 (Spodoptera littoralis [2]): 0.11 µg/g

CC(=O)N(CCCCNC(=O)/C=C/c1ccccc1)C(=O)CCc1ccccc1 [EDULIMIDE]
LC50 (Spodoptera littoralis [1]): >250 µg/g
EC50 (Spodoptera littoralis [2]): > 250 µg/g

COC(=O)[C@H]1[C@@H](OC(C)=O)[C@@]2(O)c3c(cc4c(c3OC)OCO4)O[C@@]2(c2ccc(OC)cc2)[C@@H]1c1ccccc1
LC50 (Spodoptera littoralis [1]): 12.2 µg/g
EC50 (Spodoptera littoralis [2]): 1.2 µg/g

COc1ccc(C2C(=O)Oc3cc4c(c(OC)c32)OCO4)cc1 (stereo unspecified) [AGLALACTONE]
LC50 (Spodoptera littoralis [1]): >100 µg/g
EC50 (Spodoptera littoralis [2]): > 100 µg/g

COc1cc(C[C@H]2CO[C@H](c3ccc(O)c(OC)c3)[C@H]2COC(C)=O)ccc1O [LARICIRESINOL ACETATE]
LC50 (Spodoptera littoralis [1]): >250 µg/g
EC50 (Spodoptera littoralis [2]): > 250 µg/g
